How the values were obtained:
[1] = tested on: H1975 cells; assay: MTT antiproliferative assay, H1975; format: cell-based, human; details: ratio of IC50 BEAS-2B to H1975
Summary of the method: (§1)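 Cell culture: A549, PC9 and normal lung epithelial BEAS-2B in DMEM with 10% FBS and penicillin/streptomycin/amphotericin B; H1975 in RPMI-1640 with 10% FBS; all at 37 °C, 5% CO2. Log-phase cells seeded at 3 × 10^3/well overnight, then exposed to graded compound concentrations or DMSO for 72 h. MTT added for 4 h in the dark, crystals dissolved in DMSO, absorbance read at 490 nm; three parallel experiments.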

[2] = tested on: A549 cells; assay: MTT antiproliferative assay, A549; format: cell-based, human; details: ratio of IC50 BEAS-2B to A549
Summary of the method: as §1

[3] = tested on: cleaved-caspase 9, Bax, Bcl-2; assay: Western blot of apoptosis-related proteins; format: cell-based, human; details: A549, 48 h
Summary of the method: (§2)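 Cells treated with the indicated concentrations of test compound for 48 h. Lysates were heat-denatured at 104 °C for 12 min, protein measured by BCA, and equal amounts run on SDS-PAGE and transferred to PVDF. Membranes were blocked 1 h with 5% BSA or milk, incubated with primary antibody overnight at 4 °C, then secondary 2 h at room temperature. Detection by ECL; bands quantified by densitometry.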

[4] = tested on: A549 spheroids; assay: 3D spheroid cell inhibition assay; format: cell-based, human; details: treated every 3 days
Summary of the method: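 A549 cells seeded at 20 000 cells/well in ultralow-attachment U-bottom wells to form tumor spheroids. Once formed, spheroids were exposed to the indicated concentrations of test compound, renewed every 3 days. Spheroids were photographed under a microscope to document growth and morphology.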

[5] = tested on: mitochondrial membrane potential; assay: Mitochondrial membrane potential, JC-1, flow cytometry; format: cell-based; details: control 19.25%
Summary of the method: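 Cells in six-well plates were stained with JC-1 working solution, prepared per kit, for 20 min at 37 °C. After a PBS wash, mitochondrial membrane potential was measured by flow cytometry and also viewed by fluorescence microscopy.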

[6] = tested on: ALK, p-ALK; assay: Western blot of ALK and p-ALK; format: cell-based, human; details: A549, 48 h
Summary of the method: (§3)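 A549 cells were exposed to the indicated test compound concentrations for 48 h, then lysed and heat-denatured at 104 °C for 12 min. Protein was quantified by BCA, and equal amounts were resolved by SDS-PAGE onto PVDF. Membranes were blocked 1 h (5% BSA or skim milk), given primary antibody overnight at 4 °C, washed in TBST, given secondary antibody 2 h at room temperature, and imaged by ECL.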

[7] = tested on: p27, p21, CDK2, p-Rb; assay: Western blot of G1 phase associated proteins; format: cell-based, human; details: A549, 0.5 to 2.0 μM, 48 h
Summary of the method: as §3

[8] = tested on: A549 cells; assay: Annexin V-FITC/PI apoptosis assay, flow cytometry; format: cell-based, human; details: 48 h, control 2.64%
Summary of the method: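 A549 cells seeded at 1 × 10^5 per well in 6-well plates and left overnight. They were then treated with test compound for 48 h, collected by PBS rinsing and stained with Annexin V-FITC and PI for 15 min at room temperature in the dark. Apoptotic fractions were read by flow cytometry; mean ± SD, n = 3.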

[9] = tested on: A549 cells; assay: Cell cycle analysis, PI staining, flow cytometry; format: cell-based, human; details: A549, 48 h
Summary of the method: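 A549 cells were exposed to a range of test compound concentrations for 48 h. They were then washed in cold PBS, fixed in precooled 70% ethanol and held overnight at −20 °C. After a PBS wash, cells were stained for 30 min at room temperature in the dark with PI (50 μg/mL) plus RNase A (100 μg/mL). DNA content was read by flow cytometry.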

[10] = tested on: p-PI3K, p-AKT; assay: Western blot of PI3K and AKT; format: cell-based, human; details: 48 h
Summary of the method: as §2

[11] = tested on: ALK; assay: Proteome Profiler Human Phospho-RTK Array; format: cell-based; details: A549, 2.0 μM, 24 h
Summary of the method: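 A549 cells were treated with test compound (2.0 μM) or left untreated for 24 h, then lysed in buffer with protease and phosphatase inhibitors. Protein was measured by Bradford. Arrays covering 49 phospho-RTKs were blocked for 1 h, then incubated with 450 μg lysate overnight at 4 °C. After three washes, arrays were probed for 2 h with anti-phospho-tyrosine-HRP and developed by chemiluminescence.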

CN(C)CCn1cnc2ccc(-c3ccc4sc(NC(=O)Nc5ccc(F)cc5)nc4c3)cc2c1=O [Compound 38]
selectivity (fold) H1975 vs BEAS-2B [1]: 0.92 fold | selectivity (fold) A549 vs BEAS-2B [2]: 1.30 fold

CCCn1cnc2ccc(-c3ccc4sc(NC(=O)Nc5ccc(F)cc5)nc4c3)cc2c1=O [Compound 45]
Bax level [3]: increased in a concentration-dependent manner | Bcl-2 level [3]: decreased | cleaved-caspase 9 level [3]: increased in a concentration-dependent manner | growth of A549 tumor spheres [4]: can inhibit the growth of tumor spheres | JC-1 M2 fraction (change of Δψm) ([5]; 0.25 μM): 47.72% | JC-1 M2 fraction (change of Δψm) ([5]; 0.5 μM): 51.16% | JC-1 M2 fraction (change of Δψm) ([5]; 1.0 μM): 60.52% | phosphorylation level of ALK (Western blot) [6]: reduces the phosphorylation levels of ALK | total protein level of ALK (Western blot) [6]: decreases the total protein levels of ALK | selectivity (fold) H1975 vs BEAS-2B [1]: 5.80 fold | CDK2 expression level [7]: reduced in a concentration-dependent manner | p21 expression level [7]: markedly upregulated in a dose-dependent manner | p27 expression level [7]: markedly upregulated in a dose-dependent manner | p-Rb expression level [7]: reduced in a concentration-dependent manner | annexin V positive cells (Q2-4) ([8]; A549, 2.0 μM): 7.13% | annexin V positive cells (Q2-4) ([8]; A549, 4.0 μM): 20.36% | selectivity (fold) A549 vs BEAS-2B [2]: 7.10 fold | cell cycle distribution [9]: induced cell cycle arrest at the G1 phase in a concentration-dependent manner | p-AKT protein expression [10]: inhibited the protein expression | p-PI3K protein expression [10]: inhibited the protein expression | phosphorylation level of ALK (Phospho-RTK array) [11]: reduced the phosphorylation levels of ALK

CC(=O)O[C@H]1C(=O)[C@@]2(C)[C@H]([C@H](OC(=O)c3ccccc3)[C@]3(O)C[C@H](OC(=O)[C@H](O)[C@@H](NC(=O)c4ccccc4)c4ccccc4)C(C)=C1C3(C)C)[C@]1(OC(C)=O)CO[C@@H]1C[C@@H]2O [paclitaxel, reference compound]
selectivity (fold) H1975 vs BEAS-2B [1]: 3.28 fold | selectivity (fold) A549 vs BEAS-2B [2]: 0.42 fold

Reference: PMC11840607 (ACS Omega, 2025)
